Source: PubChem BioAssay
Rpn11 inh = Rpn11 (PSMD14) deubiquitinase inhibitors, primary screen, biochemical, fluorescence polarization, uHTS. human 26S proteasome, Ub4-pepOG fluorescence polarization; 20S core pre-blocked with epoxomicin. inhibition, % at 20 µM. 0.59% of 360,000 active;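 active = inhibition at 20 µM, scaled to each plate's controls, above about 33%, limit read from the data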
TPT1 inhibitor = Candida albicans TPT1 enzyme inhibitors, primary screen, biochemical, fluorescence polarization | tRNA 2'-phosphotransferase TPT1 (Candida albicans SC5314) | recombinant caTPT1, FP RNA substrate dephosphorylation | inhibition, % at 5 µM | 0.81% of 300,000 active | AID 1962, 2009;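 active = inhibition above the mean of all tested compounds plus 3 SD, set per screening campaign, cut at about 24% in these data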
SENP1 inh = human SENP1 catalytic domain inhibitors, primary screen, biochemical, FRET, uHTS | 0.21% of 360,000 active | recombinant SENP1 catalytic domain, CyPet-SUMO1-YPet FRET cleavage | inhibition, % at 10 µM | Sentrin-specific protease 1 (Homo sapiens), Q9P0U3;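 active = inhibition at least 30% at 10 µM, raw YFP signal under a set limit, fluorescence ratio 0.5 to 1.5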
Target sequence (Q9P0U3 419-644 limits assumed): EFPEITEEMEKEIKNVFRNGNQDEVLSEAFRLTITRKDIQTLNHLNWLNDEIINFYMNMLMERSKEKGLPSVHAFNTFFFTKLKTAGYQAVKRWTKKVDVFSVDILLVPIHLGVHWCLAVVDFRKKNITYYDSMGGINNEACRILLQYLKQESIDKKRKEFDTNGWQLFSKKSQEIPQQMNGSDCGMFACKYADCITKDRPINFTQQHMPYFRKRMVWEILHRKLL
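Assay system: hSENP1 catalytic domain, recombinant. Amount: SENP1 enzyme, 20 pM final. Schedule: 50 min reaction, RT, dark. Technique: FRET, CFP and YFP emission. Control set: no-enzyme wells low, DMSO-plus-enzyme wells high control.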
ATG4B inhibitor = ATG4B protease inhibitors, primary screen, biochemical, fluorescence, uHTS | inhibition, % at 8.33 µM | 0.51% of 340,000 active | Cysteine protease ATG4B (Homo sapiens), Q9Y4P1 | ATG4B cleavage of LC3-PLA2, NBD-HPC fluorescence, 1 h | AID 504462, 2011; in the data active = inhibition above about 40%
CSN inh = inhibitors of CSN-mediated cullin deneddylation, primary screen, biochemical, fluorescence polarization, uHTS; Purified CSN, SCF-Nedd8-OG deneddylation; inhibition, % at 12.5 µM; 0.38% of 360,000 active; AID 651999, 2013;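 active = pattern-corrected inhibition above about 35%, with an unprinted fluorescence ratio check between 0.5 and 1.5, limit read from the data, passing the limit was not always enough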
Target sequence (Q92905 whole entry, looked up, one chain of several): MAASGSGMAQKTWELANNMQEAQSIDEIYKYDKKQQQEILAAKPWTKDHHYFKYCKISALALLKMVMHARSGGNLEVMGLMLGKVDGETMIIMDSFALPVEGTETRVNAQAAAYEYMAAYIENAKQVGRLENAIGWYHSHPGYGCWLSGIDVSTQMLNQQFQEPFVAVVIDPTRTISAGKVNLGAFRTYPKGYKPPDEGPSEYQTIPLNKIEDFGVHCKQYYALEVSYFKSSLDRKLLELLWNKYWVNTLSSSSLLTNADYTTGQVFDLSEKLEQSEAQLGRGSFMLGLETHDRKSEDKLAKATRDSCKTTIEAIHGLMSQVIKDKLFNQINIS
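Assay system: Purified human Csn5 enzyme expressed in HEK293T cells | Amount: Enzyme 0.24 nM | Measured by: Fluorescence polarization readout | Medium: Tris/NaCl/DTT buffer, pH 7.5 | Compound dosing: One concentration, 12.5 µM, 0.25% DMSO | Times: 90 min incubation of compound, enzyme and substrate at room temperature | Control set: no-enzyme wells high, enzyme-with-substrate wells low | Read-out: % inhibition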
HNF4A DNA FP = change in binding of human HNF4A to DNA, primary screen, biochemical, fluorescence polarization, FITC-DNA | 1 h | activity change, % at 10 µM | 0.3% of 360,000 active | AID 1224865, 2016; in the data active = activity change above about 30%, passing the limit was not always enough
Numbers stand for hits; n = inactive; x = not tested or not shown; ! = not active in a repeat. Hits are enriched below; roughly 2% of the tested compounds scored in any of these assays.

SMILES	Rpn11 inh	TPT1 inhibitor	SENP1 inh	ATG4B inhibitor	CSN inh	HNF4A DNA FP
O=c1[nH]c2ccc(N=Cc3c(O)ccc4cc(Br)ccc34)cc2[nH]1	n	x	n	n	42.4	n
CN1CCN(c2cc(N3CCN(C(=O)c4ccco4)CC3)c3c4c(onc24)-c2ccccc2C3=O)CC1	x	n	49.2	n	n	n
O=C(CSc1nc2c(cnn2-c2ccccc2)c(=O)[nH]1)c1ccc(Cl)cc1	n	n	n	n	88.4	n
O=C1CC(C(=O)N2CCN(c3ccccc3)CC2)CN1Cc1ccccc1 (stereo not given)	n	x	n	n	n	n
Cc1cc(C(=O)CCC(=O)N(C)CC(=O)Nc2c(Cl)cccc2Cl)c(C)s1	n	n	n	n	90.4	n
COc1ccc(/C(O)=C/c2nc3ccc(C(=O)NCCc4cccc(C)c4)cc3[nH]c2=O)cc1OC	x	67.1	n	n	n	44.1
COCCNc1ncnc2c1ncn2[C@H]1CN(Cc2ccncc2)C[C@@H](CO)O1	n	x	n	x	n	n
COc1cc(C2OC(=O)c3ccccc3S2)cc(OC)c1OC (stereo not given)	n	n	n	n	n	n
Cc1cccc(C)c1NC(=O)NCCSc1snnc1C	n	n	n	n	35.5	n
O=C(Cc1ccc([N+](=O)[O-])cc1)NC(C(=O)O)C(O)c1cccc([N+](=O)[O-])c1 (stereo not given)	n	n	n	n	n	n
CCOc1ccc(N=Cc2ccc([N+](=O)[O-])cc2)c(O)c1	n	x	39.0	x	n	n
O=c1[nH]c2cc(Cl)ccc2n(CCNc2ncc(C(F)(F)F)cc2Cl)c1=O	n	n	n	n	n	n
O=C(CSc1nc2sc3c(c2c(=O)n1-c1ccccc1)CCCC3)N/N=C/c1ccccc1C(=O)O	n	n	n	n	49.8	n
O=c1oc2ccc(Cl)cc2nc1/C=C(\O)c1cccs1	n	n	n	n	n	54.5
COc1ccccc1NC(=O)Cn1nnc(-c2ccccc2NC(=O)c2cccs2)n1	n	n	n	n	37.0	n
CCOC(=O)C1=C(CC)Nc2ccccc2N=C1NC(=O)Nc1ccc(Cl)c(Cl)c1	n	n	n	61.6	n	n
COc1ccc(C2=NOC(Cn3nc(-c4ccccc4)cc3C(=O)NCc3ccc(C)cc3)C2)cc1 (stereo not given)	n	x	n	n	35.2	n
CCCCNc1c(-c2ccccn2)nc2nc(C)cc(C)n12	x	x	n	x	n	n
C=CCn1c(NC(=O)c2ccccc2Cl)c(C#N)c2nc3ccccc3nc21	n	n	n	n	56.8	64.1
Cc1ccsc1C(=O)NNC(=O)c1cccc(S(=O)(=O)N2CCCC2)c1	n	x	n	n	n	n
Cc1ccccc1N=Nc1c(O)[nH]c2ccccc12	n	n	n	n	n	n
Cc1ccccc1S(=O)(=O)NC(=O)C1(C)CCN1C(=O)C(C)(C)c1ccccc1 (stereo not given)	n	x	n	x	n	38.8
CCc1ccc2nc(N3C(=O)C(O)=C(C(=O)c4ccco4)C3c3cccs3)sc2c1 (stereo not given)	57.0	n	n	n	n	n
COc1ccccc1CCC(=O)Nc1ccc2c(c1)c(=O)n(C)n2Cc1cccc(C(F)(F)F)c1	n	x	n	x	n	n
N#C/C(=C\c1coc2ccccc2c1=O)C(N)=S	43.7	n	n	n	n	n
SMILES	Rpn11 inh	TPT1 inhibitor	SENP1 inh	ATG4B inhibitor	CSN inh	HNF4A DNA FP
CC=C1OC(n2cnc3c(N)ncnc32)C(O)C1O (stereo not given)	n	x	n	x	n	n
COC(=O)N1CCCCC1c1cc(C(=O)N2CCOCC2)no1 (stereo not given)	n	x	n	x	n	n
CCOC(=O)C1CCCN(C(=O)c2ccc(Cn3c(=S)[nH]c4cc(C(=O)OC)ccc4c3=O)cc2)C1 (stereo not given)	n	n	n	n	n	n
O=C(Nc1ccccc1Cl)OCC#CCOC(=O)Nc1ccccc1Cl	n	x	n	x	n	n
Cc1ccc(CNC(=O)c2cccc3c2C(=O)c2ccc(N4CCOCC4)cc2S3(=O)=O)cc1	n	x	n	n	n	n
CCc1ccc(NC(=O)/C(C#N)=C/c2cc3ccc(C)cc3nc2N2CCOCC2)cc1	x	n	n	n	n	n
CC1CC(=O)c2c(cc3c(-c4c(O)cc(O)c5c(O)c6c(cc45)OC(C)CC6=O)c(O)cc(O)c3c2O)O1 (stereo not given)	n	n	69.7	n	n	n
Cc1nnc(NC(=O)c2sc3nc(-c4cccs4)cc(C(F)(F)F)c3c2N)s1	x	47.0	n	n	106.1	n
COc1ccc(/C=C2\SC(=S)N(CCC(=O)Nc3ccc(C(=O)O)cc3)C2=O)cc1OC	n	n	n	n	n	n
C(=Cc1c[nH]c2ccccc12)c1ccc2ccccc2n1	n	x	n	n	n	36.7
Brc1cccc(-c2nc3ccc(Br)cn3c2Cc2ccsc2)c1	n	x	n	x	n	n
CCOC(=O)C1=CCN(S(=O)(=O)c2ccc(F)cc2)C1c1cccc(F)c1 (stereo not given)	n	x	n	x	n	n
CCCCNC(=O)C1(C)CCN1Cc1ccc(C#N)cc1 (stereo not given)	n	x	n	x	n	n
CCOC(=O)c1cnn2c(C)cc(-c3ccccc3)nc12	n	n	n	n	n	52.9
O=C(COC(=O)c1ccc(S(=O)(=O)NCc2ccco2)cc1)Nc1ccc(Cl)cn1	n	n	n	n	47.6	n
O=C(NN1C(=O)/C(=C/c2cc([N+](=O)[O-])ccc2O)SC1=S)c1ccccc1O	x	52.6	x	x	x	x
CC(C)(C)c1ccc(C(=O)NC(=O)COC(=O)CCS(=O)(=O)c2ccccc2)cc1	n	x	n	n	n	n
CCOC(=O)c1cc(-c2ccccc2C)n(CC2CC(c3cccc([N+](=O)[O-])c3)=NO2)n1 (stereo not given)	n	n	n	n	n	n
CSCc1c(C(=O)OCC(=O)c2ccc[nH]2)oc2ccccc12	n	x	n	46.2	n	n
S=c1[nH]nc(-c2cc(-c3ccccc3)n[nH]2)n1/N=C/c1ccc(Cl)cc1	n	n	n	n	n	n
CCCCN1C(=O)C(=O)NC[C@H]1Cc1cccc2ccccc12	x	x	n	x	51.3	n
CC1CCN(S(=O)(=O)c2cccc(S(=O)(=O)N3CCCC3)c2)CC1	n	n	n	n	n	n
COC(=O)c1ccccc1NC(=O)c1ccc(-c2ccc(Br)cc2)o1	n	n	n	n	n	n
O=C(NC(=S)Nc1ccc(-c2ccc(CO)o2)cc1)c1cccs1	n	n	n	n	39.9	n
COCCNC(=O)c1ccc2c(c1)ncn2-c1cccc(C)c1	n	n	n	n	n	n
CS(=O)(=O)Nc1cccc(C2=NN(S(C)(=O)=O)C(c3ccc4c(c3)OCO4)C2)c1 (stereo not given)	n	n	n	n	n	36.3
COc1ccc2[nH]c3c4c(ccc3c2c1)C(=O)C=CC4=O	n	x	n	n	n	46.2
